Experimental data pooled from the literature.
Protocols differ between the studies behind these lines.
Sample: plasma
Route: intravenous

Structure (SMILES) | system | conditions | Vd
Oc1c(-n2ccnn2)cnn1-c1cc(N2CCOCC2)ncn1 | male rat | 5 mg/kg | 0.62 L/kg
C#Cc1cnc2nc(O)n(C(CC)CC)c2n1 | Sprague-Dawley rat | 1 mg/kg | 0.8 L/kg
C=CC(=O)Nc1cc(Nc2nccc(Nc3cc(Cl)c(F)cc3C(C)(C)O)n2)c(OC)cc1N1CC[C@@H](N(C)C)C1 | Wistar rat | 3 mg/kg | 13.6 L/kg
CN1CCC(c2ccccc2CC(C)(C)Nc2nc(N3CCOCC3)nc(-n3c(C(F)F)nc4ccccc43)n2)CC1 | rat | 5 mg/kg, single dose | 23.7 L/kg
CCCC[C@@H]1NC(=O)[C@H](Cc2ccc(O)cc2)NC(=O)[C@@H]2CCCN2C(=O)[C@H](CC(=O)O)NC(=O)[C@H](C)NC(=O)[C@H](Cc2ccccc2)NC(=O)[C@@H]2CSCCC(=O)N3CN(CN(C3)C(=O)CCSC[C@@H](C(=O)N[C@@H](C)C(N)=O)NC1=O)C(=O)CCSC[C@H](NC(C)=O)C(=O)N[C@@H](CC(C)(C)C)C(=O)N1CCC[C@H]1C(=O)N[C@@H](CCC(=O)O)C(=O)N[C@H](CCCCNC(=O)CCc1cn(CCOCCOCCOCCOCCOCCOCCOCCOCCOCCOCCNC(=O)CCOCCN(CCOCCC(=O)NCCOCCOCCOCCOCCOCCOCCOCCOCCOCCOCCn3cc(CCC(=O)NCCCC[C@H]4NC(=O)[C@H](CCC(=O)O)NC(=O)[C@@H]5CCCN5C(=O)[C@H](CC(C)(C)C)NC(=O)[C@@H](NC(C)=O)CSCCC(=O)N5CN6CN(C5)C(=O)CCSC[C@H](NC(=O)[C@H](Cc5ccc(O)cc5)NC(=O)[C@@H]5CCCN5C4=O)C(=O)N[C@@H](Cc4ccccc4)C(=O)N[C@@H](C)C(=O)N[C@@H](CC(=O)O)C(=O)N4CCC[C@H]4C(=O)N[C@@H](Cc4ccc(O)cc4)C(=O)N[C@@H](CCCC)C(=O)N[C@H](C(=O)N[C@@H](C)C(N)=O)CSCCC6=O)nn3)CCOCCC(=O)NCCOCCOCCOCCOCCOCCOCCOCCOCCOCCOCCn3cc(CCC(=O)N[C@H]4CSCCC(=O)N5CN6CN(C5)C(=O)CCSC[C@H](NC(=O)[C@@H](CC(=O)O)NC(=O)[C@H](Cc5cccc7ccccc57)NC(=O)[C@@H]5CCCN5C4=O)C(=O)N[C@@H](CCSC)C(=O)N[C@@H](CCCCNC(=N)N)C(=O)N[C@@H](CC(=O)O)C(=O)N[C@@H](Cc4c[nH]c5ccccc45)C(=O)N[C@@H](CO)C(=O)N[C@@H]([C@@H](C)O)C(=O)N4CCC[C@H]4C(=O)N4C[C@H](O)C[C@H]4C(=O)N[C@@H](Cc4c[nH]c5ccccc45)C(=O)N[C@H](C(N)=O)CSCCC6=O)nn3)nn1)C(=O)N1CCC[C@H]1C(=O)N[C@@H](Cc1ccc(O)cc1)C(=O)N2 | rat | 2 mg/kg | 0.44 L/kg
CCNC(=O)c1nc(-c2ccc3[nH]c(-c4nc(C)no4)cc3c2)c(C)[nH]1 | Sprague-Dawley rat | 1 mg/kg | 1.3 L/kg
CCc1cc(C(=O)NC)c2nccc(N3CCc4c(cc(Cn5ccnc5)cc4-c4cn(C)nc4C(F)(F)F)C3=O)c2c1 | male Sprague-Dawley rat | 3 mg/kg | 1 L/kg
COc1ccc2c(Cc3ccccc3F)c3n(c(=O)c2c1OC)CCc1cc2c(cc1-3)OCO2 | rat | 5 mg/kg | 0.32 L/kg
CCCC[C@@H]1NC(=O)[C@H](Cc2ccc(O)cc2)NC(=O)[C@@H]2CCCN2C(=O)[C@H](CC(=O)O)NC(=O)[C@H](C)NC(=O)[C@H](Cc2ccccc2)NC(=O)[C@@H]2CSCCC(=O)N3CN(CN(C3)C(=O)CCSC[C@@H](C(=O)N[C@@H](C)C(N)=O)NC1=O)C(=O)CCSC[C@H](NC(C)=O)C(=O)N[C@@H](CC(C)(C)C)C(=O)N1CCC[C@H]1C(=O)N[C@@H](CCC(=O)O)C(=O)N[C@H](CCCCNC(=O)CCc1cn(CCOCCOCCOCCOCCOCCOCCOCCOCCOCCOCCNC(=O)c3cc(C(=O)NCCOCCOCCOCCOCCOCCOCCOCCOCCOCCOCCn4cc(CCC(=O)NCCCC[C@H]5NC(=O)[C@H](CCC(=O)O)NC(=O)[C@@H]6CCCN6C(=O)[C@H](CC(C)(C)C)NC(=O)[C@@H](NC(C)=O)CSCCC(=O)N6CN7CN(C6)C(=O)CCSC[C@H](NC(=O)[C@H](Cc6ccc(O)cc6)NC(=O)[C@@H]6CCCN6C5=O)C(=O)N[C@@H](Cc5ccccc5)C(=O)N[C@@H](C)C(=O)N[C@@H](CC(=O)O)C(=O)N5CCC[C@H]5C(=O)N[C@@H](Cc5ccc(O)cc5)C(=O)N[C@@H](CCCC)C(=O)N[C@H](C(=O)N[C@@H](C)C(N)=O)CSCCC7=O)nn4)cc(C(=O)NCCOCCOCCOCCOCCOCCOCCOCCOCCOCCOCCn4cc(CCC(=O)N[C@H]5CSCCC(=O)N6CN7CN(C6)C(=O)CCSC[C@H](NC(=O)[C@@H](CC(=O)O)NC(=O)[C@H](Cc6cccc8ccccc68)NC(=O)[C@@H]6CCCN6C5=O)C(=O)N[C@@H](CCSC)C(=O)N[C@@H](CCCCNC(=N)N)C(=O)N[C@@H](CC(=O)O)C(=O)N[C@@H](Cc5c[nH]c6ccccc56)C(=O)N[C@@H](CO)C(=O)N[C@@H]([C@@H](C)O)C(=O)N5CCC[C@H]5C(=O)N5C[C@H](O)C[C@H]5C(=O)N[C@@H](Cc5c[nH]c6ccccc56)C(=O)N[C@H](C(N)=O)CSCCC7=O)nn4)c3)nn1)C(=O)N1CCC[C@H]1C(=O)N[C@@H](Cc1ccc(O)cc1)C(=O)N2 | rat | 2 mg/kg | 1 L/kg
COc1cc(F)ccc1-c1ncnc(Nc2cccc(CS(N)(=O)=O)c2)n1 | male Wistar rat |  | 1.4 L/kg
CN1CCC(COc2cnc(-c3cccc(Cn4nc(-c5cccc(C#N)c5)ccc4=O)c3)nc2)CC1 | male Sprague-Dawley rat | 1 mg/kg | 19 L/kg
O=C(c1cc(Cc2n[nH]c(=O)c3ccccc23)ccc1F)N1CCN(C(=O)C2CC2)CC1 | female Sprague-Dawley rat |  | 0.201 L
O=C(Nc1cc(F)c(F)c(F)c1)c1ccc(F)c(S(=O)(=O)NCc2cccc(B(O)O)c2)c1 | male Sprague-Dawley rat | 2 mg/kg | 11 L/kg
